This passage reports IC50, Activity and inhibition in vivo results from ChEMBL document CHEMBL1140799, “Novel heterocycle-substituted pyrimidines as inhibitors of NF-kappaB transcription regulation related to TNF-alpha cytokine release” (Bioorg Med Chem Lett, 2008).

The nature of experiment [1]: (§1) Inhibition of NF-kappaB-mediated transcriptional activation in human A549 cells. It is filed as cell-based.
Experiment [2] can be described thus: (§2) Inhibition of AP1-mediated transcriptional activation in human Jurkat cells. In kind it is cell-based.
Experiment [3] addresses Glycogen synthase kinase-3 beta (Homo sapiens, UniProt P49841). Put plainly: Inhibition of GSK3-beta.
The test system of another experiment is Jurkat. The description is as §2. In kind it is cell-based.
The test system of another experiment is THP-1. Put plainly: Inhibition of LPS-induced TNFalpha production in human THP1 cells. In kind it is functional, cell-based. A digest of the protocol: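 THP-1 monocytes seeded at 1 × 10⁶ cells/mL in 1% FCS medium and left overnight. Compound pretreatment for 1 h, then LPS stimulation for 24 h. TNF-α in supernatants measured by sandwich ELISA. IC50 is the mean of n = 3 repeat experiments, SD given.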

The subject of experiment [4] is Mus musculus. Kind of experiment: Inhibition of LPS-induced TNFalpha release in BALB/c mouse at 300 mg/kg relative to […]. It is filed as functional. A digest of the protocol: (§3)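 Oral dosing of BALB/c mice 30 min before LPS challenge (0.1 mg/kg ip). Serum TNF-α determined 90 min after LPS. BIRB796 (p38 MAP kinase inhibitor) served as reference compound.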
A further experiment relates to A549. Described as §1. It is filed as cell-based.
For experiment [5], the system named is Mus musculus. Put plainly: Inhibition of LPS-induced TNFalpha release in BALB/c mouse at 50 mg/kg. It is filed as functional. The procedure, abridged:
as §3

Molecules are shown by their SMILES. Active and inactive are the calls of the source. The calls are words filed in the database; no cut-off is given here.

`COc1cccc(Nc2nccc(C3=C(c4ccccc4)NN4C=CC=CC34)n2)c1` (configuration not stated): the half-maximal inhibitory concentration (IC50) in experiment [1] was found to be 1.9 µM; in experiment [2], 1600 nM; in experiment [3] it was 30 nM.

Take `O=C(Nc1n[nH]c2nc(N3CCN(C(=O)c4ccc(F)cc4F)CC3)c(F)cc12)C1CC1`: the IC50 in experiment [1] came to 19.3 µM. Moreover, the result (in the experiment on Jurkat; in experiment [3]) was inactive.

Take `COCCn1cc(-c2ccnc(Nc3cccc(OC)c3)n2)c2cccnc21`: the IC50 in experiment [1] was found to be 1.4 µM; in experiment [3] it was 2200 nM; with THP-1 it was 990 nM. The outcome in the experiment with Jurkat was inactive. Besides, 300 mg/kg produced 89% inhibition in vivo in the experiment on Mus musculus [4].

`COc1ccccc1N1CCN(c2nc3[nH]nc(NC(=O)C4CC4)c3cc2F)CC1` displayed an IC50 in experiment [1] of 10.9 µM. In addition, the outcome (in the experiment on Jurkat; in experiment [3]; in the experiment on THP-1) was inactive.

For `Cc1ccc(Cl)cc1Nc1nccc(C2=CNN3C=CC=CC23)n1` (configuration not stated), the values for the half-maximal inhibitory concentration (IC50) in experiment [1], in experiment [2] and in experiment [3] were 4.3 µM, 4900 nM and 10600 nM, respectively.

Turning to `O=C(Nc1n[nH]c2nc(N3CCNCC3)c(F)cc12)C1CC1`, the result (in the experiment on A549; in the experiment on Jurkat; in experiment [3]) was inactive.

The compound `Cc1ccc(-n2nc(C(C)(C)C)cc2NC(=O)Nc2ccc(OCCN3CCOCC3)c3ccccc23)cc1` [DORAMAPIMOD] displayed an inhibition in vivo at 50 mg/kg in the experiment with Mus musculus [5] of 93%.

Consider `C1=CC2C(c3ccnc(Nc4ccccc4)n3)=C(c3ccccc3)NN2C=C1` (configuration not stated), for which the half-maximal inhibitory concentration (IC50) in experiment [1] worked out at 1.7 µM; in experiment [2], 700 nM; in experiment [3] it was 60 nM.

On to `COCCn1cc(-c2ccnc(Nc3cccc(OC)c3)n2)c2ccccc21`, for which the concentration for half-maximal inhibition (IC50) amounted to 7.8 µM in experiment [1] and 140 nM in experiment [3]. In addition, the outcome in the experiment on Jurkat was inactive.

With `COc1cccc(Nc2nccc(C3=CNN4C=CC=CC34)n2)c1` (configuration not stated), the results for the IC50 in experiment [1], in experiment [2] and in experiment [3] were 1 µM, 1800 nM and 100 nM, respectively.

Regarding `C1=CC2C(c3ccnc(Nc4ccccc4)n3)=CNN2C=C1` (configuration not stated), the IC50 in experiment [1] was found to be 0.6 µM; in experiment [2] it was 900 nM; in experiment [3], 150 nM; with THP-1 it was 140 nM.

Take `O=C(Nc1n[nH]c2nc(N3CCN(S(=O)(=O)c4ccccc4C(F)(F)F)CC3)c(F)cc12)C1CC1`: the IC50 in experiment [1] is 9.4 µM. In addition, the result (in the experiment on Jurkat; in experiment [3]) was inactive.

For the compound `COCCn1cc(-c2ccnc(Nc3ccccc3)n2)c2cccnc21`, the IC50 turned out to be 5.6 µM in experiment [1], 11400 nM in experiment [2] and 1050 nM in experiment [3].

Take `COCCn1cc(-c2ccnc(Nc3ccccc3)n2)c2ccccc21`: the IC50 in experiment [1] amounted to 10.4 µM; in experiment [3], 320 nM. For the same compound, the outcome with Jurkat was inactive.

In the case of `COc1ccccc1C(=O)N1CCN(c2nc3[nH]nc(NC(=O)C4CC4)c3cc2F)CC1`, in experiment [1], the IC50 worked out at 13.1 µM. In addition, the outcome (in the experiment with Jurkat; in experiment [3]) was inactive.

For orientation: IC50 means the concentration needed to halve the response being measured. High values mean a need for much substance, low ones inhibition by little substance. By inhibition in vivo is commonly meant the relative decrease from the control value, in per cent.
